According to ChEMBL document CHEMBL3091364, “Benzyloxybenzylammonium chlorides: Simple amine salts that display anticonvulsant activity” (Bioorg Med Chem, 2013):
Active and inactive are the calls of the source. The calls are words filed in the database; no cut-off is given here.

Columns and labels:
[1] = Toxicity in ip dosed albino CF-1 mouse assessed as neurological impairment measured at 0.25 hrs by rotorod test; format: organism-based; settings: in vivo
In short: (§1)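 Male albino Carworth Farms No. 1 mice dosed intraperitoneally under the NINDS Anticonvulsant Screening Program; neurological impairment scored by rotorod test. Qualitative screens used preset doses (e.g., 30, 100 mg/kg); where activity was sufficient, dose–response curves were run at time of peak effect to give TD50 in mg/kg with 95% confidence intervals.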

[2] = system: Mus musculus; assay: Anticonvulsant activity in ip dosed albino CF-1 mouse assessed as protection against maximal electroshock-induced seizures measured at 0.5 hrs; format: functional; settings: albino CF-1, ip
In short: (§2)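 Screened under the NINDS ASP in male albino Carworth Farms No. 1 mice (ip) or male albino Sprague-Dawley rats (ip or po), using MES, 6 Hz (32 mA) and subcutaneous pentylenetetrazol seizure tests. Initial qualitative tests used preset doses (e.g., 30, 50, 100 mg/kg). ED50 values with 95% confidence intervals came from dose–response data collected at the time of peak effect.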

[3] = target: T1, Alpha-1D adrenergic receptor (Homo sapiens) (UniProt P25100); assay: Inhibition of adrenergic alpha-1D receptor (unknown origin) at 10 uM relative to control
T1 sequence (whole entry): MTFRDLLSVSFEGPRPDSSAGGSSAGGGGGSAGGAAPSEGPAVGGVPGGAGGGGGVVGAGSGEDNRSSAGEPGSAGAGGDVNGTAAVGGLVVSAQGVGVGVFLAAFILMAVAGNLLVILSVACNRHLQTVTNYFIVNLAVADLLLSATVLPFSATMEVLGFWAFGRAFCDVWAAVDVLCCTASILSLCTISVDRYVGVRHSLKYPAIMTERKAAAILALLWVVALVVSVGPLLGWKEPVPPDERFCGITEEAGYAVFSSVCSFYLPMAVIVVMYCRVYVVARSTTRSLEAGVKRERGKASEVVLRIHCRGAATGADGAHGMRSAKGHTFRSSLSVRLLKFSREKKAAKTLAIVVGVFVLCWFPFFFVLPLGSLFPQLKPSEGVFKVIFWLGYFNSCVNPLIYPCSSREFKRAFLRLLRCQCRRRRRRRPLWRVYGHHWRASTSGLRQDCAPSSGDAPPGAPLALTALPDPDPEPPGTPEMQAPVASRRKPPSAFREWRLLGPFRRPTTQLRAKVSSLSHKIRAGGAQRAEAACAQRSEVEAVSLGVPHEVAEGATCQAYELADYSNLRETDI

[4] = system: Rattus norvegicus; assay: Anticonvulsant activity in ip dosed albino Sprague-Dawley rat assessed as protection against maximal electroshock-induced seizures measured at 0.25 to 4 hrs; format: functional; in short: as §2
[5] = Toxicity in ip dosed albino CF-1 mouse assessed as neurological impairment measured at 0.25 to 4 hrs by rotorod test; format: organism-based; settings: in vivo; in short: as §1
[6] = system: Mus musculus; assay: Anticonvulsant activity in ip dosed albino CF-1 mouse assessed as protection against maximal electroshock-induced seizures measured at 0.25 to 0.5 hrs; format: functional; settings: albino CF-1, ip; in short: as §2
[7] = target: D(2) dopamine receptor (Homo sapiens) (UniProt P14416); assay: Inhibition of dopaminergic D2 receptor (unknown origin) at 10 uM relative to control
D(2) dopamine receptor (Homo sapiens), sequence (P14416 whole entry): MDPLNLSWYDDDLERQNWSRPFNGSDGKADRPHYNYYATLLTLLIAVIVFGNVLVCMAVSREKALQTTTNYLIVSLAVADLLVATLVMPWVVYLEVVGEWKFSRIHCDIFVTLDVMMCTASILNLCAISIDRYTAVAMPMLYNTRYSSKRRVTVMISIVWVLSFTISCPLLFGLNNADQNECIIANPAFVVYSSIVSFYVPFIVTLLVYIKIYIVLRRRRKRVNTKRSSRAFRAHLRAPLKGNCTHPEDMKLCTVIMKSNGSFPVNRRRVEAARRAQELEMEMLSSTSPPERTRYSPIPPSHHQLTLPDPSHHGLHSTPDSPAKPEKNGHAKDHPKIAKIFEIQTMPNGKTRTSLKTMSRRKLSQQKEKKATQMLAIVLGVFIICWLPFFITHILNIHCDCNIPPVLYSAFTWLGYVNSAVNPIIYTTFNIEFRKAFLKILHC

[8] = system: Mus musculus; assay: Anticonvulsant activity in albino CF-1 mouse assessed as protection against maximal electroshock-induced seizures at 100 mg/kg, ip; format: functional, organism-based; set-up: dose 100 mg/kg; in short: as §2
[9] = system: Mus musculus; assay: Anticonvulsant activity in ip dosed albino CF-1 mouse assessed as protection against 6 Hz psychomotor seizure measured at 0.25 to 4 hrs; format: functional; settings: albino CF-1, ip; in short: as §2
[10] = target: T2, 5-hydroxytryptamine receptor 3A (Homo sapiens) (UniProt P46098); assay: Inhibition of 5-HT3 receptor (unknown origin) at 10 uM relative to control
T2 sequence (whole entry): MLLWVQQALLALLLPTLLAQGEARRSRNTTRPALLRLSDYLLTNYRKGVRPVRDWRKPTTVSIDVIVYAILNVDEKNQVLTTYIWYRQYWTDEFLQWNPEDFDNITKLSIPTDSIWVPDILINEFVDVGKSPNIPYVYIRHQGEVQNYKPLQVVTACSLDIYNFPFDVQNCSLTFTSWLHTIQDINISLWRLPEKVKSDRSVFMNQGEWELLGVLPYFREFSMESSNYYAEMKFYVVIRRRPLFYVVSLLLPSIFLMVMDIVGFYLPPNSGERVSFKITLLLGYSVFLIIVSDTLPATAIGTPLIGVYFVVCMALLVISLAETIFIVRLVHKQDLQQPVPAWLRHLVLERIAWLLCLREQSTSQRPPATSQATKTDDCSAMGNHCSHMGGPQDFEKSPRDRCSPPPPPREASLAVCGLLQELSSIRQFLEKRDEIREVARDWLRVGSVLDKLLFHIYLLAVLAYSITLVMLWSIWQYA

[11] = target: T3, Alpha-1A adrenergic receptor (Homo sapiens) (UniProt P35348); assay: Inhibition of adrenergic alpha-1A receptor (unknown origin) at 10 uM relative to control
T3 sequence (whole entry): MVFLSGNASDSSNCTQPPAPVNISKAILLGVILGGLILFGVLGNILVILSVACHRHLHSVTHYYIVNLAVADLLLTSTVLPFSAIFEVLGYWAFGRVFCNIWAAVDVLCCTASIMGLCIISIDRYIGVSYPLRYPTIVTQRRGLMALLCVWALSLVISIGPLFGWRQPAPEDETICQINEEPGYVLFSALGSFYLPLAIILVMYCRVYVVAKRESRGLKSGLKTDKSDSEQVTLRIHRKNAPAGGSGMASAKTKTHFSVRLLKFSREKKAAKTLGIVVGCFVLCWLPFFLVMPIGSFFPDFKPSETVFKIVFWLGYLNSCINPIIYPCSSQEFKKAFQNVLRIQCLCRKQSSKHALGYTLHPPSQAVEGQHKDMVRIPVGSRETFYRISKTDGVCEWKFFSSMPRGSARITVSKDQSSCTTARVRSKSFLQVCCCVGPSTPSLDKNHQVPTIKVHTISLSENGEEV

[12] = target: 5-hydroxytryptamine receptor 1B (Homo sapiens) (UniProt P28222); assay: Inhibition of 5-HT1B receptor (unknown origin) at 10 uM relative to control
5-hydroxytryptamine receptor 1B (Homo sapiens), sequence (P28222 whole entry): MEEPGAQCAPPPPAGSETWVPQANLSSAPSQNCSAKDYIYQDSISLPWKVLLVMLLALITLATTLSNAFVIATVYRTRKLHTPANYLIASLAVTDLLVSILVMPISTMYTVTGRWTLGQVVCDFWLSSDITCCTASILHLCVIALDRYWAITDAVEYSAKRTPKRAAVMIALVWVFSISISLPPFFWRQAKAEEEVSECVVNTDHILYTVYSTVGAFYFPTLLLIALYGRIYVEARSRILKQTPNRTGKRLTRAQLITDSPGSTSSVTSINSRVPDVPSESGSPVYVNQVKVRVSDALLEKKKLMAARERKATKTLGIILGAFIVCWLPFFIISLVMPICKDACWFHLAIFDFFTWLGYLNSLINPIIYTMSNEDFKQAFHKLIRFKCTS

[13] = target: 5-hydroxytryptamine receptor 1E (Homo sapiens) (UniProt P28566); assay: Inhibition of 5-HT1E receptor (unknown origin) at 10 uM relative to control
5-hydroxytryptamine receptor 1E (Homo sapiens), sequence (P28566 whole entry): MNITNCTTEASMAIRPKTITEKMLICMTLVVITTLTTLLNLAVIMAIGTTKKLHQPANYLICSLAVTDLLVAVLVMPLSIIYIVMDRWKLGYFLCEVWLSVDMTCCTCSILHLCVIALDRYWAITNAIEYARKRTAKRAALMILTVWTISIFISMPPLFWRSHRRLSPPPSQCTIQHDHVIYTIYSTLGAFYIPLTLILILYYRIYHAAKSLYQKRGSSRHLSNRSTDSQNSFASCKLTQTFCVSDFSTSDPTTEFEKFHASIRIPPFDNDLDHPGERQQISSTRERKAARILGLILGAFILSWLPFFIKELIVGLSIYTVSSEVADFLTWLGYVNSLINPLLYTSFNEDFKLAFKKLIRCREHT

[14] = system: Mus musculus; assay: Anticonvulsant activity in ip dosed albino CF-1 mouse assessed as protection against 6 Hz psychomotor seizure measured at 2 hrs; format: functional; settings: albino CF-1, ip; in short: as §2
[15] = system: Mus musculus; assay: Anticonvulsant activity in ip dosed albino CF-1 mouse assessed as protection against subcutaneous metrazol-induced seizure measured at 0.25 hrs; format: functional; settings: albino CF-1, 0.25 h; in short: as §2
[16] = system: Mus musculus; assay: Anticonvulsant activity in ip dosed albino CF-1 mouse assessed as protection against 6 Hz psychomotor seizure measured at 0.5 hrs; format: functional; settings: albino CF-1, ip; in short: as §2
[17] = Toxicity in ip dosed albino CF-1 mouse assessed as neurological impairment measured at 0.5 to 2 hrs by rotorod test; format: organism-based; settings: in vivo; in short: as §1
[18] = system: Mus musculus; assay: Anticonvulsant activity in ip dosed albino CF-1 mouse assessed as protection against maximal electroshock-induced seizures measured at 0.5 to 2 hrs; format: functional; settings: albino CF-1, ip; in short: as §2
[19] = system: Mus musculus; assay: Anticonvulsant activity in corneally kindled mouse assessed as protection against seizure at 78 mg/kg, ip; format: functional, organism-based; set-up: dose 78 mg/kg
In short: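 Corneally kindled mouse seizure model with ip dosing. Protection was scored in 4 animals, and the average seizure score was recorded.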

| inhibition [3] [%] | inhibition [7] [%] | inhibition [10] [%] | inhibition [11] [%] | inhibition [12] [%] | inhibition [13] [%] | Compound | TD50 at 0.25 h [1] [mg/kg] | ED50 [2] [mg/kg] | ED50 [4] [mg/kg] | TD50 [5] [mg/kg] | ED50 [9] [mg/kg] | ED50 [14] [mg/kg] | further results |
| --- | --- | --- | --- | --- | --- | --- | --- | --- | --- | --- | --- | --- | --- |
| – | – | – | – | – | – | Cl.NCc1ccc(OCc2cccc(OC(F)(F)F)c2)cc1 | 92 | 28 | – | – | – | – | – |
| -9.1 | 3.2 | – | – | – | – | Cl.NCc1ccc(OCc2cccc(F)c2)cc1 | – | – | > 30 | > 100 | > 50 | – | ED50 [6]: < 100 mg/kg; Activity [8]: Active |
| -6.6 | – | 23.1 | -9.4 | -6.7 | 2.7 | Cl.NCc1ccc(OCc2ccc(Cl)cc2)cc1 | – | – | > 30 | > 100 | – | < 100 | – |
| – | 5.3 | – | – | – | -6.9 | Cl.NCc1ccc(OCc2ccc(OC(F)(F)F)cc2)cc1 | – | < 100 | – | > 100 | – | 30 | – |
| 0.2 | – | -4.2 | -7.5 | -2.5 | – | Cl.NCc1ccc(OCc2ccc(F)cc2)cc1 | – | – | – | > 100 | > 100 | – | – |
| 6.5 | 12.7 | 10.4 | -9.7 | -8.8 | -5.2 | Cl.NCc1ccc(OCc2ccccc2OC(F)(F)F)cc1 | 64 | – | – | – | < 100 | – | ED50 [15]: > 80 mg/kg |
| – | 12.4 | – | 12.8 | – | – | Cl.NCc1ccc(OCc2ccccc2)cc1 | – | – | > 30 | – | – | – | ED50 [16]: 30 mg/kg; TD50 [17]: 100 mg/kg; ED50 [18]: > 100 mg/kg |
| – | 7.4 | – | – | -7.7 | -6.6 | Cl.NCc1ccc(OCc2ccccc2F)cc1 | – | 30 | > 30 | – | – | – | ED50 [16]: 30 mg/kg; TD50 [17]: 100 mg/kg |
| -1.9 | – | 13.7 | – | – | – | Cl.NCc1ccc(OCc2cccc(Cl)c2)cc1 | 160 | – | – | – | – | 78 | ED50 [15]: > 180 mg/kg; Activity [19]: Active |
